Series [1] can be described thus: Toxicity in Tsc1-GFAP knockout Balb/c mouse assessed as survival rate administered orally once a day measured post last dose. To be noted: in vivo, po, dose 50-100 mg/kg. In short, it runs like this: (§1)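 Tsc1GFAPCKO mice (Tsc1 conditionally inactivated mainly in glia). Oral dosing from P21 at 10, 25, 50 mg/kg qd or 50 mg/kg bid, n = 7–10 per group. Controls were vehicle and a comparator at 10 mg/kg. Body weight tracked. Survival followed from P21 to death or censoring at P90, compared by log-rank test.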

A short description of series [2]: Toxicity in Tsc1-GFAP knockout Balb/c mouse assessed as change in body weight at 50 to 100 mg/kg, po. It counts as organism-based. The settings on record: in vivo, dose 50-100 mg/kg.
The nature of series [3]: Metabolic stability in Sprague-Dawley rat hepatocytes assessed as parent compound remaining at 5 uM incubated for 3 hrs by LC-MS analysis. It counts as ADME, cell-based, Hepatocyte. The settings on record: read-out: Stabilty. In a few lines:
(§2)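 Cryopreserved primary hepatocytes in suspension (CD-1 mouse, Sprague-Dawley rat, Beagle dog, human). Compound diluted from 10 mM DMSO stock to 5 μM final. Sampled at 0, 15, 60, 90 and 180 min, protein precipitated with ACN plus internal standard, supernatant analysed by LC−MS. Run in duplicate. 7-ethoxycoumarin as positive control. Hepatocyte-free medium incubations as negative control.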

Series [4] can be described thus: Metabolic stability in Beagle dog hepatocytes assessed as parent compound remaining at 5 uM incubated for 3 hrs by LC-MS analysis. To be noted: read-out: Stabilty. It counts as ADME, cell-based, Canis lupus familiaris, Hepatocyte. In a few lines:
as §2

The nature of series [5]: Metabolic stability in human hepatocytes assessed as parent compound remaining at 5 uM incubated for 3 hrs by LC-MS analysis. The class given is ADME, cell-based, Hepatocyte. To be noted: read-out: Stabilty. In a few lines:
as §2

The nature of series [6]: Metabolic stability in CD1 mouse hepatocytes assessed as parent compound remaining at 5 uM incubated for 3 hrs by LC-MS analysis. It counts as ADME, cell-based, Hepatocyte. To be noted: read-out: Stabilty. In short, it runs like this:
as §2

Series [7] can be described thus: Toxicity in po dosed Balb/c nude mouse administered once daily for 14 days measured for 7 days starting from post last dose. It counts as organism-based. To be noted: in vivo, time 21 day. In short, it runs like this:
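Nontumor-bearing female BALB/c nude mice dosed p.o. once daily for 14 days at 100, 150 or 200 mg/kg (n = 3 each), with vehicle of 20% Captisol in water (n = 1). Body weight change followed, with animals evaluated for 7 days after dosing to set the maximum tolerated dose.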

In series [8] the test system is Mus musculus. The experiment in a line: Protection against Tsc1-GFAP knockout induced mortality in Balb/c mouse assessed as increase in survival rate at 100 mg/kg, po administered as single dose. The class given is functional, organism-based.
The subject of series [9] is Mus musculus. Briefly: Protection against Tsc1-GFAP knockout induced mortality in Balb/c mouse assessed as increase in survival rate administered orally twice a day measured post last dose. It counts as functional, organism-based. In a few lines: as §1
Series [10] has as its system Mus musculus. Briefly: In vivo inhibition of mTORC1 signalling in C57BL/6J mouse assessed as reduction in RPS6 phosphorylation at S235/236 residue in cortex at 10 mg/kg, po incubated for 30 mins by Western blot analysis. It counts as functional, organism-based. (In western blotting, separated proteins are transferred to a membrane and probed.)
Series [11] is described as follows: AUC (0 to 8 hrs) in C57BL/6J mouse brain at 10 mg/kg, po administered once a day for 4 consecutive days by mass spectrometry based UHPLC analysis. The class given is ADME, organism-based. Further details: route oral, time 4 day, dose 10 mg/kg. In short, it runs like this:
(§3)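 Female C57BL/6J mice given 10 mg/kg p.o. in 20% Captisol once daily for 4 consecutive days. Plasma and brain sampled after the final dose on day 4, n = 3 per time point.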

Series [12] is described as follows: Tmax in C57BL/6J mouse brain at 10 mg/kg, po administered as single dose by mass spectrometry based UHPLC analysis. The class given is ADME, organism-based. In short, it runs like this:
(§4)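 Female C57BL/6J mice dosed orally at 10 mg/kg in 20% Captisol, either once or once daily for 4 days with sampling after the last dose on day 4. Plasma and brain concentrations followed over time. Tmax taken from at least 3 time points.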

Series [13] in a line: Clearance in C57BL/6J mouse plasma at 10 mg/kg, po administered once a day for 4 consecutive days by mass spectrometry based UHPLC analysis. The class given is ADME, organism-based. To be noted: time 4 day. In short, it runs like this:
as §3

Series [14] is described as follows: Clearance in C57BL/6J mouse plasma at 10 mg/kg, po administered as single dose by mass spectrometry based UHPLC analysis. The class given is ADME, organism-based. In short, it runs like this:
(§5)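 Female C57BL/6J mice, one oral dose of 10 mg/kg in 20% Captisol; plasma and brain levels over time, n = 3 per time point (mean).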

Series [15] can be described thus: Tmax in C57BL/6J mouse plasma at 10 mg/kg, po administered as single dose by mass spectrometry based UHPLC analysis. It counts as ADME, organism-based. In a few lines: as §4
For series [16], the system named is Mus musculus. The experiment in a line: Protection against Tsc1-GFAP knockout induced mortality in Balb/c mouse assessed as increase in survival rate at 10 mg/kg, po administered as single dose. It counts as functional, organism-based.
The nature of series [17]: Cmax in C57BL/6J mouse brain at 10 mg/kg, po administered as single dose by mass spectrometry based UHPLC analysis. The arrangement: route oral, dose 10 mg/kg. It counts as ADME, organism-based. In a few lines:
as §5

Series [18] is described as follows: Tmax in C57BL/6J mouse brain at 10 mg/kg, po administered once a day for 4 consecutive days by mass spectrometry based UHPLC analysis. The settings on record: time 4 day. It counts as ADME, organism-based. In a few lines:
as §4

Series [19] can be described thus: Cmax in C57BL/6J mouse plasma at 10 mg/kg, po administered as single dose by mass spectrometry based UHPLC analysis. The class given is ADME, organism-based. The arrangement: route oral, dose 10 mg/kg. In a few lines:
as §5

The nature of series [20]: AUC (0 to 8 hrs) in C57BL/6J mouse plasma at 10 mg/kg, po administered once a day for 4 consecutive days by mass spectrometry based UHPLC analysis. It counts as ADME, organism-based. Further details: route oral, time 4 day, dose 10 mg/kg. In short, it runs like this: as §3
Series [21] in a line: Toxicity in Tsc1-GFAP knockout Balb/c mouse assessed as change in body weight at 10 mg/kg, po. It counts as organism-based. To be noted: in vivo. In a few lines:
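Tsc1GFAPCKO mice dosed orally from P21 at 10, 25, 50 mg/kg or 50 mg/kg bid. Body weight tracked during the survival study; mean ± SEM.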

Series [22] in a line: Elimination half life in C57BL/6J mouse plasma at 10 mg/kg, po administered as single dose by mass spectrometry based UHPLC analysis. The class given is ADME, organism-based. To be noted: read-out: beta t1/2 (converted). In short, it runs like this: as §5
The nature of series [23]: Cmax in C57BL/6J mouse brain at 10 mg/kg, po administered once a day for 4 consecutive days by mass spectrometry based UHPLC analysis. The class given is ADME, organism-based. Further details: route oral, dose 10 mg/kg, time 4 day. In short, it runs like this: as §3
Series [24] in a line: Tmax in C57BL/6J mouse plasma at 10 mg/kg, po administered once a day for 4 consecutive days by mass spectrometry based UHPLC analysis. The class given is ADME, organism-based. The settings on record: time 4 day. In short, it runs like this: as §4
Series [25] in a line: Elimination half life in C57BL/6J mouse plasma at 10 mg/kg, po administered once a day for 4 consecutive days by mass spectrometry based UHPLC analysis. To be noted: time 4 day, read-out: beta t1/2 (converted). It counts as ADME, organism-based. In a few lines:
as §3

Series [26] is described as follows: Cmax in C57BL/6J mouse plasma at 10 mg/kg, po administered once a day for 4 consecutive days by mass spectrometry based UHPLC analysis. It counts as ADME, organism-based. Further details: route oral, dose 10 mg/kg, time 4 day. In a few lines: as §3
Series [27] deals with Mus musculus. The experiment in a line: In vivo inhibition of PI3Kalpha C57BL/6J mouse assessed as increase in plasma insulin concentration at 10 mg/kg, po measured after 8 hrs by ELISA. The class given is functional, organism-based. Background: In an ELISA, binding on a coated surface is turned into a signal by an enzyme label.
The nature of series [28]: AUC (0 to 8 hrs) in C57BL/6J mouse plasma at 10 mg/kg, po administered as single dose by mass spectrometry based UHPLC analysis. It counts as ADME, organism-based. Further details: time < 8 hr, route oral, dose 10 mg/kg. In a few lines:
as §5

The nature of series [29]: Elimination half life in C57BL/6J mouse brain at 10 mg/kg, po administered once a day for 4 consecutive days by mass spectrometry based UHPLC analysis. The class given is ADME, organism-based. To be noted: time 4 day, read-out: beta t1/2 (converted). In a few lines:
as §3

The nature of series [30]: AUC (0 to 8 hrs) in C57BL/6J mouse brain at 10 mg/kg, po administered as single dose by mass spectrometry based UHPLC analysis. The class given is ADME, organism-based. Further details: time < 8 hr, route oral, dose 10 mg/kg. In a few lines: as §5
Series [31] concerns Mus musculus. Briefly: In vivo inhibition of PI3Kalpha in C57BL/6J mouse assessed as increase in plasma glucose concentration at 10 mg/kg, po measured after 8 hrs by glucoseoxidase-peroxide coupled colorimetric assay. The class given is functional, organism-based.

Structures are written as SMILES. The source made the active and inactive calls. No cut-off for these calls is given here.

This note sets out measurements from ChEMBL document CHEMBL4715860 (J Med Chem, 2020).

With `Nc1cc(C(F)F)c(-c2nc(N3C4CCC3COC4)nc(N3C4CCC3COC4)n2)cn1`, the Activity result in series [1] is “Dose-dependent effect”; in series [2] it was “Non-Toxic”; in the series with Mus musculus [9], “Dose-dependent effect”. For the same molecule, the remaining at 3 h, 5 µM was over 59.9% in series [3], over 59.9% in [4], 27.8% in series [5] and over 59.9% in series [6]. The same molecule gave an MTD at 504 h in series [7] of 150 mg/kg. Moreover, in the series with Mus musculus [8], the outcome was Active.

Take `CO[C@H]1C[C@@H]2CC[C@@H](C)[C@@](O)(O2)C(=O)C(=O)N2CCCC[C@H]2C(=O)O[C@H]([C@H](C)C[C@@H]2CC[C@@H](OCCO)[C@H](OC)C2)CC(=O)[C@H](C)/C=C(\C)[C@@H](O)[C@@H](OC)C(=O)[C@H](C)C[C@H](C)/C=C/C=C/C=C/1C` [EVEROLIMUS]: the inhibition entry in the series with Mus musculus [10], in the series on Mus musculus [27] and in the series on Mus musculus [31] was “inactive” throughout. Moreover, the AUC (in general, the area under the concentration-time curve, a measure of exposure) at 96 h in [11] came out at 640 ng·h/mL; in [20], 42300 ng·h/mL. In addition, the Tmax (commonly the time at which the peak concentration occurs) was 24 h in series [12], 0.5 h in series [15], 4 h in [18] and 2 h in series [24]. Besides, the CL/F – broadly, clearance divided by bioavailability, as obtained after extravascular dosing – in series [13] was 3.75 mL/min/kg; in series [14] it was 4.6 mL/min/kg. Moreover, the outcome in the series on Mus musculus [16] was Active. The Cmax – broadly, the highest concentration seen after dosing – in [17] was found to be 57 ng/mL; in [19] it was 3460 ng/mL; in series [23], 43 ng/mL; in series [26], 3940 ng/mL. Moreover, in series [21], the Activity entry was “Non-Toxic”. In addition, the half-life is 6.5 h in series [22], 5.7 h in series [25] and 15.8 h in series [29]. The AUC(0-t) (in general, exposure summed from dosing to a finite time, without extrapolation to infinity) at 8 h in series [28] was 33600 ng·h/mL; in [30] it was 804 ng·h/mL.
